Reference: ChEMBL document CHEMBL4396917, “Synthesis and biological evaluation of novel benzylidene-succinimide derivatives as noncytotoxic antiangiogenic inhibitors with anticolorectal cancer activity in vivo” (Eur J Med Chem, 2019)
Activity calls are given as the source filed them. No cut-off for these calls is given here.

What was measured:
HUVEC [1] = assay: Effect on total FAK expression in VEGF-induced HUVEC at 1 to 20 uM pre-incubated for 2 hrs followed by VEGF stimulation and measured after 15 mins by Western blot analysis; assay type: ADME, cell-based; settings: human, 0.25 h
In short: (§1)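 HUVECs serum-starved overnight, pretreated with compound (methods: 1, 2.5, 5, 10 μM for 2 h; legend: 1, 5, 10, 20 μM for 1.5 h), then VEGF 50 ng/mL (methods: VEGF165, 15 min; legend: 30 min); lysates equalized by Bradford, ~20 μg protein resolved on gradient SDS-PAGE, immunoblotted, ECL detection.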

HUVEC [2] = assay: Antiinvasive activity in HUVEC assessed as inhibition of VEGF-induced cell invasion at 20 uM after 6 hrs by crystal violet staining based transwell assay relative to control; assay type: functional; settings: Homo sapiens
In short: (§2)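 Transwell: 1×10⁴ HUVECs in serum-free M200 in top chamber with vehicle or compound; bottom chamber M200 with 10% FBS; 6 h at 37°C; cells on membrane underside fixed in 4% paraformaldehyde, stained 0.1% crystal violet, imaged and counted.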

HT-29 [3] = assay: Induction of apoptosis in human HT-29 cells assessed as early apoptotic cells at 5 uM after 72 hrs by Annexin V-FITC/propidium iodide staining based flow cytometric analysis (reference value: 5.3%); assay type: cell-based; settings: ht-29, 72 h
HUVEC [4] = assay: Effect on total ERK expression in VEGF-induced HUVEC at 1 to 20 uM pre-incubated for 2 hrs followed by VEGF stimulation and measured after 15 mins by Western blot analysis; assay type: ADME, cell-based; settings: human, 0.25 h; in short: as §1
HT-29 [5] = assay: Induction of apoptosis in human HT-29 cells assessed as late apoptotic cells at 5 uM after 24 hrs by Annexin V-FITC/propidium iodide staining based flow cytometric analysis (reference value: 12.3 to 13.4%); assay type: cell-based; settings: ht-29, 24 h
HT-29 [6] = assay: Induction of apoptosis in human HT-29 cells assessed as late apoptotic cells at 20 uM after 24 hrs by Annexin V-FITC/propidium iodide staining based flow cytometric analysis (reference value: 13.4%); assay type: cell-based; settings: ht-29, 24 h
HUVEC [7] = assay: Antiinvasive activity in HUVEC assessed as inhibition of VEGF-induced cell invasion after 6 hrs by crystal violet staining based transwell assay; assay type: functional; settings: Homo sapiens; in short: as §2
[8] = molecular target: Vascular endothelial growth factor receptor 2 (Homo sapiens) (UniProt P35968); assay: Inhibition of VEGFR2 in VEGF-stimulated HUVEC assessed as suppression of VEGFR2 phosphorylation at Tyr1175 residue pre-incubated for 2 hrs followed by VEGF stimulation for 15 mins by Western blot analysis; assay type: cell-based
In short: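 HUVECs serum-starved overnight, pretreated 2 h with 1, 2.5, 5 or 10 μM compound, then stimulated 15 min with 50 ng/mL VEGF165. Lysed in Tris/EDTA/Triton/deoxycholate/SDS buffer with phosphatase and protease inhibitors. Protein equalized by Bradford, about 20 μg resolved on gradient SDS-PAGE. Blots probed for phospho and total VEGFR2 (Tyr1175), ERK1/2 (Thr202/Tyr204) and AKT (Ser473) against actin, with HRP/ECL detection.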

[9] = molecular target: Vascular endothelial growth factor receptor 2 (Homo sapiens) (UniProt P35968); assay: Inhibition of VEGFR2 in VEGF-stimulated HUVEC assessed as downregulation of FAK phosphorylation at Tyr925 residue at 1 to 10 uM pre-incubated for 2 hrs followed by VEGF stimulation and measured after 15 mins by Western blot analysis; assay type: cell-based
HT-29 [10] = assay: Induction of apoptosis in human HT-29 cells assessed as necrotic cells at 5 uM after 72 hrs by Annexin V-FITC/propidium iodide staining based flow cytometric analysis (reference value: 1.3%); assay type: cell-based; settings: ht-29, 72 h
HUVEC [11] = assay: Antiangiogenic activity in HUVEC assessed as inhibition of VEGF-induced capillary like tube formation preincubated with VEGF for 20 mins followed by compound addition measured after 6 hrs by matrigel based tube formation assay; assay type: functional, cell-based; settings: Homo sapiens
In short: (§3)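 Matrigel (100 μL) set 1 h at 37°C; 2×10⁴ HUVECs in M200 with 10% FBS added per well plus 10 ng/mL VEGF; compound added after 20 min; incubated 6 h at 37°C, then capillary-like structures photographed.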

HUVEC [12] = assay: Effect on total AKT expression in VEGF-induced HUVEC at 1 to 20 uM pre-incubated for 2 hrs followed by VEGF stimulation and measured after 15 mins by Western blot analysis; assay type: ADME, cell-based; settings: human, 0.25 h; in short: as §1
HT-29 [13] = assay: Induction of apoptosis in human HT-29 cells assessed as caspase-3 cleavage up to 20 uM after 24 to 72 hrs by Western blot analysis; assay type: cell-based
[14] = molecular target: RAC-alpha serine/threonine-protein kinase (Homo sapiens) (UniProt P31749); assay: Inhibition of AKT1 (unknown origin) at 10 uM using myelin basic protein as substrate in presence of [gamma-33P]-ATP by scintillation counting analysis relative to control
In short: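 Radiometric kinase assay: kinase (5–10 mU) in 25 mM Tris pH 7.5, 0.02 mM EGTA, 0.66 mg/mL myelin basic protein, magnesium acetate and [γ-33P]ATP. The reaction was started with Mg-ATP, run 40 min at room temperature and stopped with 3% phosphoric acid. Samples were spotted on P30 filters, washed with 75 mM phosphoric acid and methanol, then scintillation counted. Tested at 10 μM; mean of three independent experiments.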

HUVEC [15] = assay: Antiangiogenic activity in HUVEC assessed as inhibition of VEGF-induced capillary like tube formation at 1 uM preincubated with VEGF for 20 mins followed by compound addition measured after 6 hrs by matrigel based tube formation assay relative to control; assay type: functional; settings: Homo sapiens; in short: as §3
HT-29 [16] = assay: Antiangiogenic activity against human HT-29 cells xenografted in mouse assessed as reduction in formation of new blood vessels in tumour at 20 to 60 mg/kg, po administered every other day for 3 weeks measured at 20 days post-treatment; assay type: functional, organism-based
HT-29 [17] = assay: Antiangiogenic activity in human HT-29 cells assessed as decrease in secreted MMP9 activity at 1 to 20 uM after 24 hrs by gelatin zymography; assay type: functional, cell-based
In short: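 HT29 cells treated 1, 5, 10 or 20 μM for 24 h; supernatant run non-reducing on 10% SDS-PAGE with 2% gelatin; SDS removed with 2% Triton X-100, gel incubated 48 h at 37°C in Tris pH 7.5/NaCl/CaCl2 buffer, Coomassie stained; clear MMP-2 and MMP-9 bands quantified by densitometry.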

HUVEC [18] = assay: Induction of apoptosis in VEGF-stimulated HUVEC assessed as early apoptotic cells at 10 uM after 24 hrs by Annexin V-FITC/propidium iodide staining based flow cytometric analysis (reference value: 7%); assay type: cell-based; settings: human
In short: (§4)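 HUVECs plated at 5×10^5 per well and treated 24 h with 1, 5, 10 or 20 μM. Detached and adherent cells were pooled, washed in ice-cold PBS and resuspended in fresh medium. 1×10^5 cells were stained with annexin-V-FITC in annexin-V buffer for 20 min in the dark, then PI (50 μg/mL) was added. Read-out by flow cytometry.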

HUVEC [19] = assay: Induction of apoptosis in VEGF-stimulated HUVEC assessed as late apoptotic cells at 5 uM after 24 hrs by Annexin V-FITC/propidium iodide staining based flow cytometric analysis (reference value: 11.3%); assay type: cell-based; settings: human; in short: as §4

Vascular endothelial growth factor receptor 2 (Homo sapiens), sequence (P35968 whole entry): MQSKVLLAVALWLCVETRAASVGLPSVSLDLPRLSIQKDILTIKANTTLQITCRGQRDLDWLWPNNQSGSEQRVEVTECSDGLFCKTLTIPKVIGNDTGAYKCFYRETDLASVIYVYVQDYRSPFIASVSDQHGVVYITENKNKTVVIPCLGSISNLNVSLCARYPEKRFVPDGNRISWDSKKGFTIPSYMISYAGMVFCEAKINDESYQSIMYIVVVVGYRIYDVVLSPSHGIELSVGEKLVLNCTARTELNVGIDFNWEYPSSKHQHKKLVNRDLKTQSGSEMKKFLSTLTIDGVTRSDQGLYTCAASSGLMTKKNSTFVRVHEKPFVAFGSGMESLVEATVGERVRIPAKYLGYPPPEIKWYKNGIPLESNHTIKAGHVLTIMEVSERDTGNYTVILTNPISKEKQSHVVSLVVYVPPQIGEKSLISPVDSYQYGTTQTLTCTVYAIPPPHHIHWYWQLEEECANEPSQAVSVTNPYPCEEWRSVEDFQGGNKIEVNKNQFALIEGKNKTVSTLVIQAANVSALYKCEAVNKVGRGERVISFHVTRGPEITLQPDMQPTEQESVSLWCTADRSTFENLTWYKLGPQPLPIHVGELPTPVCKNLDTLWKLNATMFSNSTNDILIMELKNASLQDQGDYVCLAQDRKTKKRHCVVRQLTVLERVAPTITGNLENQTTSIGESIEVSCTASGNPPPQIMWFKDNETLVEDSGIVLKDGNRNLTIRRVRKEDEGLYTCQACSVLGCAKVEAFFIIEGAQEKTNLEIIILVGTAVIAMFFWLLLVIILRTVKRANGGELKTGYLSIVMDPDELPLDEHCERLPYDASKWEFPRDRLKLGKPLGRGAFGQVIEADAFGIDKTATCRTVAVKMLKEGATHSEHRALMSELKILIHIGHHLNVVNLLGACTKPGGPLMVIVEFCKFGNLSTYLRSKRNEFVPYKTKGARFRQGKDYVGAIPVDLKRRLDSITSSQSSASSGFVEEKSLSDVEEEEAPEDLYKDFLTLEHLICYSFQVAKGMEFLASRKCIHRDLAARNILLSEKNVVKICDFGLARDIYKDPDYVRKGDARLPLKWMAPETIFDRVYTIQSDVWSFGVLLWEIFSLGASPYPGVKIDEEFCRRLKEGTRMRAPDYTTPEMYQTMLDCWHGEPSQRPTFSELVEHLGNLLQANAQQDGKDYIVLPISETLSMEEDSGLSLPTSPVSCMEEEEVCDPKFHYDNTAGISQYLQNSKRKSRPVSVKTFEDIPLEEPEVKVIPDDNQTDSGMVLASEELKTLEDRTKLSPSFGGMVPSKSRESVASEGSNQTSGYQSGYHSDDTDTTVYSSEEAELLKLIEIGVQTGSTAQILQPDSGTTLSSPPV
RAC-alpha serine/threonine-protein kinase (Homo sapiens), sequence (P31749 whole entry): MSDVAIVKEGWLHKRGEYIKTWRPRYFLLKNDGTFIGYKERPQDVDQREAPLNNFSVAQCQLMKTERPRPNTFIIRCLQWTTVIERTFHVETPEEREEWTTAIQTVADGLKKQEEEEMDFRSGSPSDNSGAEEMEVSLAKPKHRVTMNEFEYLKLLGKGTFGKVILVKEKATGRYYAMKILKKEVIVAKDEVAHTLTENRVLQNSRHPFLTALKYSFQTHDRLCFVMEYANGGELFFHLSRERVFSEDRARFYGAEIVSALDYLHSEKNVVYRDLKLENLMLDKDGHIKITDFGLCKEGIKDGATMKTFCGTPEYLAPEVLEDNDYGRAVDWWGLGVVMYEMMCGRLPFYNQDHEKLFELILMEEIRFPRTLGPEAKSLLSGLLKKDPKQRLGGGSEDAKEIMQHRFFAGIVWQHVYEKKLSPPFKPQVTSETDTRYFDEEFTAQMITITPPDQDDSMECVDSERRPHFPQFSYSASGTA

`COc1ccc(NC(=O)c2cccc(/C=C3\CC(=O)N(c4ccc(C)cc4)C3=O)c2)cc1` was tested, and the Activity (HUVEC [1]) was “Not Active”, the inhibition at 20 µM (HUVEC [2]) was 70% and the Activity (HT-29 [3]) was 9.8%. For the same molecule, the Activity (HUVEC [4]) was “Not Active”, the Activity (HT-29 [5]) was 15.9 to 18.4% and the Activity (HT-29 [6]) was 17.1%. The inhibition (HUVEC [7]) was “Dose-dependent effect”, the inhibition [8] was “Dose-dependent effect” and the inhibition [9] was “Active”. For the same molecule, the Activity (HT-29 [10]) was 0.8%, the inhibition (HUVEC [11]) was “Dose-dependent effect” and the Activity (HUVEC [12]) was “Not Active”. For the same molecule, the Activity (HT-29 [13]) was “Non-Toxic”, the inhibition [14] was 50 to 70% and the inhibition at 1 µM (HUVEC [15]) was 30%. The inhibition (HT-29 [16]) was “Active”, the inhibition (HT-29 [17]) was “Active” and the Activity (HUVEC [18]) was 10.8%. For the same molecule, the Activity (HUVEC [19]) was 9.7%.
